Experiment: Toxicity liver stage against HepG2, at 10uM
Type: cell-based
Parameters: test concentration 10 uM, cell line HepG2-A16-CD81EGFP
Conditions: human, HepG2-A16-CD81EGFP cells; read-out: INHIBITION
How it was run: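 Uninfected HepG2-A16-CD81EGFP cells, 3 × 10^3 per well, 1536-well, plated on prespotted compound at 10 μM final, parasite-free screening media added to match infected plates; puromycin 10 μM positive, DMSO 0.5% negative; run in parallel with 48 h PbLuc assay at 37 °C, 5% CO2; viability by CellTiter-Glo luminescence, normalized to controls.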

Row | Compound | cytotoxicity at 10 µM
1 | CCC1(CC)Cc2ccccc2-c2nc(CN(C)C)nc(O)c21 | -8.95%
2 | CCOC(=O)C1CC2(CCCCC2)N2CCC(=O)N12 (centres undefined) | 2.63%
3 | C[C@@H](CO)NC(=O)c1ccc2nc(NS(C)(=O)=O)sc2c1 | 6.84%
4 | CCOCC(=O)NCC(Cc1cccc(F)c1)N1CCCCC1=O (centres undefined) | -1.89%
5 | CNC(=O)CN1CCC(c2nn(C)c(=O)n2-c2ccccc2)CC1 | -14%
6 | COC(=O)c1sccc1S(=O)(=O)N1CCC(Oc2cnccn2)CC1 | 9.32%
7 | COC[C@@H]1CCC[C@]12CN(S(=O)(=O)c1cccs1)CCO2 | -5.73%
8 | O=C(Cc1ccccc1)N1CC[C@@H]2CNS(=O)(=O)[C@@H]2CC1 | -9.88%
9 | Cn1cccc1C(=O)N1CC[C@H]2[C@@H]1CCC(=O)N2CC1CC1 | -11.1%
10 | NC(=O)c1ccc2c(c1)nc1n2CCN(Cc2cccnc2)C1 | 10.3%
11 | O=C(O)c1ccc2ccc(N3CCN(CC4CC4)CC3)n2c1 | 7.25%
12 | CNc1cc(C)nc(C2COCCN2Cc2csc(C)n2)n1 (centres undefined) | 1.45%
13 | CC(C)Cn1nc(-c2ccc(C(=O)O)cc2)cc1-c1ccc(F)cc1 | 8.88%
14 | COc1ccc(S(=O)(=O)N2CCC[C@@H]3CN(C(=O)C4CC4)C[C@@H]32)cc1 | 14.7%
15 | COCC(=O)N1CCC(c2cccc(Cc3ccc(F)cc3)n2)CC1 | 10.3%
16 | COc1ccccc1Cc1nnc(SCCS(C)(=O)=O)o1 | 5.89%
17 | O=C(Cc1ccc2c(c1)CCCC2)Nc1cccnc1N1CCSCC1 | 11.4%
18 | COc1cccc2c1CCCCN2C(=O)c1oc(C)nc1C | 3.3%
19 | c1cnnc(N2CCCC(NCc3cccc4c3OCO4)C2)c1 (centres undefined) | 2.97%
20 | CNS(=O)(=O)c1ccc(CNC(=O)C2CCCO2)cc1 (centres undefined) | 2.45%
21 | Cn1cc(C2CN(C(=O)Cc3coc(-c4ccccc4)n3)CCO2)cn1 (centres undefined) | -12.4%
22 | O=C(c1cccnc1O)N1CCN(Cc2ccccc2F)CC1 | 5.57%

Row | Compound | cytotoxicity at 10 µM
23 | O=C(Nc1cccc(CN2CCOC2=O)c1)N1CCCC1 | -3.54%
24 | CCCC1CCCN(C(=O)Nc2ccc(F)c(C(N)=O)c2)CC1 (centres undefined) | -2.27%
25 | CSCCC(=O)N1CCCC1c1nnc2n1CCCCC2 (centres undefined) | -5.79%
26 | CCc1nnc2n1CCN(C(=O)c1cnn(C)c1C1CC1)C2 | -6.93%
27 | CC(Cn1cccn1)C(=O)N1CCC(Nc2cccnn2)CC1 (centres undefined) | -9.28%
28 | CCc1[nH]n(C)c(=N)c1-c1ccc2c(c1)OCO2 | -45.1%
29 | Cc1ccc2cc(C(=O)N3CCS(=O)(=O)CC3)[nH]c2c1 | -56.3%
30 | Cc1nc(CN(CCS(C)(=O)=O)C(C)C)cs1 | -44.2%
31 | O=C(CN1CCN(CCO)CC1)NCc1ccc(Cl)s1 | 9.3%
32 | Cc1ccc(CNC(=O)CN(C)CC2CCN(CCO)CC2)s1 | 9.83%
33 | CC(O)CC(C)(C)CNS(=O)(=O)c1cccc(Cl)c1C#N (centres undefined) | -6.03%
34 | COCCOC1CCN(C(=O)NCc2cc(C)oc2C)CC1 | -4.23%
35 | Cc1c(C(=O)NS(=O)(=O)c2ccsc2)cnn1CC(C)C | 11.6%
36 | CC(C)Cc1noc(CN2CCC(NC(=O)c3cccs3)CC2)n1 | -17.9%
37 | O=C(CC1CC1)N[C@@H]1CN(C(=O)c2cccs2)C[C@@H]2CCCO[C@@H]21 | -113%
38 | CC(C)N1C(=O)C[C@H]2[C@@H]1CCN2C(=O)c1ccco1 | -99%
39 | CCS(=O)(=O)NCC1Cn2nnc(-c3ccccc3)c2CO1 (centres undefined) | -75.4%
40 | Cc1ccc2c(n1)N(CCN(C)C)CCN(C(=O)c1ccco1)C2 | -65.8%
41 | CCOCC1CN(C(=O)Cc2ccccn2)Cc2cnn(CC)c21 (centres undefined) | -68.9%
42 | Cn1cc(CN2CCC3(CCCN3S(C)(=O)=O)CC2)cn1 | 1.59%
43 | Cc1ccsc1C(=O)N1Cc2ccccc2C2(CCN(C)CC2)C1 | 2.6%
44 | O=C1CCc2cc(NC(=O)N3CCCN(Cc4cccs4)CC3)ccc21 | -11.1%

Row | Compound | cytotoxicity at 10 µM
45 | CN1CCC(N2CCC(CN(Cc3ccncc3)C3CCC3)CC2)CC1 | -7.19%
46 | CCCc1cc(CNc2cc(CCC)nc3ccnn23)on1 | -6.75%
47 | Cc1nc2cc(CNC(=O)C3CC(=O)N(C4CCCC4)C3)ccc2n1C (centres undefined) | -2.37%
48 | CCCc1nnc(NC(C)c2ccc3c(c2)OCCO3)o1 (centres undefined) | 0.965%
49 | COc1cccc2c1OCC(NCc1cnn(-c3ccccc3F)c1)C2 (centres undefined) | 1.68%
50 | CCC1(CO)CCCN(C(=O)c2ccc(N3CCN(C)CC3)cc2)C1 (centres undefined) | -4.71%
51 | Cc1ccc(N2CCN(C3CCc4ccccc4C3)CC2)nn1 (centres undefined) | -0.75%
52 | CC(C)NS(=O)(=O)c1cc(C(=O)O)cc(-c2ccccc2C#N)c1 | -3.73%
53 | Cc1ccccc1C(C(=O)N(C)CCc1cn[nH]c1)N(C)C (centres undefined) | -5.86%
54 | Cc1nc(CN2CCC3(CCCO3)CC2)c2ccccn12 | 2.07%
55 | CCSc1ccc(C(=O)N2CC[C@](O)(CC)[C@H](O)C2)s1 | -7.17%
56 | CN(C)c1nc2c(c(=O)[nH]1)Cc1ccccc1OC2 | -104%
57 | CCOc1ccc2[nH]c(=O)c(CN(C)CCc3cn[nH]c3)cc2c1 | 25.9%
58 | Cc1ccccc1SC1CCN(C(=O)CCCS(N)(=O)=O)CC1 | -7.76%
59 | CCCN1CCN(C(=O)c2cc[nH]n2)[C@H]2CS(=O)(=O)C[C@H]21 | 2.29%
60 | Cn1cc(C2=CCN(CCCOc3ccc(C(N)=O)cc3)CC2)cn1 | 6.39%
61 | CC(C)c1cc(N2CCC(N(C)C)C2)n2nccc2n1 (centres undefined) | -0.869%
62 | Cn1c(=O)oc2ccc(NC(=O)N3CCOCC3)cc21 | -5.09%
63 | O=C(Nc1ccc(-n2cccn2)cc1)N1CCOCC(O)C1 (centres undefined) | -46.8%
64 | CC(C)(C)c1cn(C2CCN(C(=O)c3cncnc3)CC2)nn1 | 13%
65 | CCCC(=O)NCC1CCCN(Cc2cc(C)c(C)o2)C1 (centres undefined) | 8.82%
66 | Cc1nc[nH]c1CNC1CC(=O)N(CCc2cccc(Cl)c2)C1 (centres undefined) | -135%

Row | Compound | cytotoxicity at 10 µM
67 | COc1cccc(-c2cccc(N3CCC(N[C@@H]4CCOC4)CC3)c2)c1 | -12.7%
68 | COc1ccc(OCc2nc(C(=O)N3CCCNC(=O)C3)co2)cc1 | -45.1%
69 | CN1CCCC1CCn1ccnc1-c1nc2ccccc2[nH]1 (centres undefined) | 5.47%
70 | CC(C)c1nnsc1CNC(=O)C1CCCN(C(=O)N(C)C)C1 (centres undefined) | -7.73%
71 | COc1cccc(-c2n[nH]c3c2CN(C(=O)c2cccc(=O)[nH]2)CC3)c1 | -5.66%
72 | CCN1CCCC1CN(Cc1ccoc1)CC1CCN(CCOC)CC1 (centres undefined) | -2.64%
73 | Cc1ncc(CN2CCC(n3cc(-c4ccc(F)cc4)nn3)CC2)cn1 | 5.48%
74 | CN1CC2(CCN(Cc3ncc[nH]3)CC2)CC1=O | -1.52%
75 | Cc1csc2c(N3CCC(NCCc4ccnn4C)CC3)ncnc12 | 0.429%
76 | Cc1cc(-c2n[nH]c3c2CN(S(=O)(=O)c2ccsc2)CC3)c(C)o1 | -15.8%
77 | CCCN(CCOC)c1nc(C)nc2sccc12 | -134%
78 | O=C1CCCCN1CCC(=O)N1CCCCC1c1ccc(F)cc1 (centres undefined) | -41.7%
79 | CCc1nnc(CN(C)c2nc(C(C)C)nc3c2cnn3C)o1 | -9.52%
80 | COC[C@@]12CC[C@@H](N3CCOCC3)C[C@H]1CCN(c1ncccn1)C2 | -11.9%
81 | O=C(COc1cccc(F)c1)N1C[C@@H](O)[C@H](N2CCCC2)C1 | -4.22%
82 | CC(C)c1nc(C2CCCN2Cc2ccncc2Cl)no1 (centres undefined) | -2.83%
83 | Cc1[nH]ncc1C(=O)N1CCCN(Cc2nccn2C(C)C)CC1 | -6.33%
84 | COc1cccc2cc(CNC(=O)N3CCC(N4CCCC4)C3)oc12 (centres undefined) | -2.69%
85 | CN(C(=O)Cc1cccs1)C1CCN(c2ccccn2)CC1 | -3.54%
86 | CC(Oc1ccccc1)C(=O)N1CCCN(Cc2nccn2C)CC1 (centres undefined) | 0.471%
87 | Cn1ncc2c(=O)[nH]c(CN(Cc3ccco3)C3CCCC3)nc21 | 20.8%
88 | CC(C)N(C)S(=O)(=O)N(C)Cc1ccc2c(c1)OCO2 | -0.0868%

Row | Compound | cytotoxicity at 10 µM
89 | Cc1cc(CN(C)C2CCCN(Cc3noc(C4CC4)n3)C2)no1 (centres undefined) | -10.8%
90 | CCc1c(C(=O)N2CCN(CC(N)=O)CC2)cnn1C(C)(C)C | -1.77%
91 | Cn1cnc2c1CCN(Cc1nc(COc3ccc(F)cc3)no1)C2 | -7.22%
92 | COc1ccc(-c2noc(CNC(C)Cn3cccn3)n2)c(OC)c1 (centres undefined) | -0.144%
93 | O=C(c1ccc[nH]1)N1CCCC(c2cc(C(F)(F)F)[nH]n2)C1 (centres undefined) | 2.04%
94 | Cc1csc(CNC(=O)N(C)Cc2cnn(C)c2)n1 | -1.57%
95 | Cc1cc(C)n(-c2ccc(CNCc3ccc(OC(C)C)cc3)cn2)n1 | -6.95%
96 | Cc1nc(C)n(CC2CN(CCOc3ccccc3F)CCO2)n1 (centres undefined) | -1.44%
97 | CC(C)C(NC(=O)Cn1ccc(=O)n(C)c1=O)c1ccc(F)cc1 (centres undefined) | -9.9%
98 | Clc1ccc(OCCCN2CCN(c3cnccn3)CC2)cc1 | -8.11%
99 | CCc1nc(CN2CCCN(C(=O)COCC3CC3)CC2)cs1 | -5.2%
100 | Cn1nc(COc2cccnc2)c2c1CCN(c1cnccn1)C2 | 1.34%
101 | Cc1noc([C@@H]2C[C@H]3OCC[C@H]3N(Cc3sccc3C)C2)n1 | -69.1%
102 | CCS(=O)(=O)NC[C@]12COC[C@H]1CN(Cc1ccsc1)C2 | 6.37%
103 | CCOc1ncnc2c1CCN(C(=O)c1ccncc1F)CC2 | -76.6%
104 | Cc1ccc(N2CCC3(CCCN3Cc3ccn(C)n3)CC2)nn1 | 11.6%
105 | CNC(=O)COC1COC2(CCN(c3ccc(C)nn3)CC2)C1 (centres undefined) | -0.419%
106 | COCCN1CCC2(CC1)CC(NCc1cncn1C)c1ccccc12 (centres undefined) | -8.13%
107 | c1coc(CN2CC[C@H]3O[C@@H](COCC4CC4)CC[C@H]32)c1 | -137%
108 | CCS(=O)(=O)NC[C@]12COC[C@H]1CN(Cc1ccncc1)C2 | 6.01%
109 | Cc1c(C2N3CC4(C(C)C)CN2CC(C(C)C)(C3)C4=O)[nH]c(=O)[nH]c1=O (centres undefined) | 8.71%

From ChEMBL document CHEMBL4513216, “Probing the Open Global Health Chemical Diversity Library for Multistage-Active Starting Points for Next-Generation Antimalarials” (ACS Infect Dis, 2020)
